# The entries come from a sample that favours hits as a whole.
# Lung fibro prol: blocks proliferation of human lung fibroblasts; viability, % at 10 µM; LL 47 human lung fibroblast viability, ATP luminescence; stronger effect = lower value; 85,000 compounds, 1.1% hits;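 active = viability at or below 50% in the single dose screen; inactive = viability above 50%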;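 also: compound exposure lasted 72 h before the ATP readout; 100% = median luminescence of untreated cell-only wells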
#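 Signal: luminescent ATP detection, CellTiter-Glo; assay system: LL 47 human lung fibroblasts; input: 1,150 cells/well; incubation: overnight cell rest, 72 h compound treatment at 37 °C; measure: % viability versus median cells-only luminescence; medium: IMEM growth medium with 15% fetal bovine serum; dosing: compound addition at 0.1% DMSO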
# HCT116 bCat-KO: beta-catenin-lacking colon tumor cell growth suppression. HCT116 beta-catenin knockout viability, CellTiter-Glo, 60 h; stronger effect = lower value. viability, % at 10 µM. 140,000 compounds, 1.5% hits;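 active = viability at or under a set limit, the compound median less 4 SD, cut at about 6% in these data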;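 also: 0% = Hyamine 1622 control at 20 µM and 100% = untreated cell control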
# HUVEC inhibit: human endothelial cell proliferation inhibition | AID 648 | 86,000 compounds, 1.1% hits | viability, % at 10 µM (by protocol) | HUVEC proliferation, CellTiter-Glo luminescence, 72 h; stronger effect = lower value;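 active = viability at or below 30%; inactive = viability above 30%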;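 also: 100% = median luminescence of DMSO-only cell control wells on each plate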
# H69AR inhibit: growth inhibitors of human H69AR lung tumor cells; viability, % at 10 µM; 85,000 compounds, 6% hits; H69AR lung tumor viability, ATP luminescence, 72 h; stronger effect = lower value;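 active = viability at or below 40%; inactive = viability above 40%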;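 also: multidrug resistant small cell line overexpressing MRP-1 efflux transporter; 100% = mean luminescence of untreated control wells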
# PTEN del growth: growth suppressors of cells with PTEN tumor suppressor deletion; HCT116 PTEN-null viability, CellTiter-Glo, 60 h; stronger effect = lower value; viability, % at 10 µM; 140,000 compounds, 1.2% hits;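 active = viability at or below a set limit, 4 SD under the median of all tested compounds, cut at about 3.7% in these data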;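 also: PTEN knockout HCT116 line with beta catenin targeted HCT116 as companion control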
# An asterisk follows results filed as active; . = no result given.
SMILES,Lung fibro prol,HCT116 bCat-KO,HUVEC inhibit,H69AR inhibit,PTEN del growth
COc1cc(/C=N/Nc2nnc3c(n2)[nH]c2ccccc23)ccc1O,.,94,.,.,104
C(=N\Nc1nc2ccccc2[nH]1)/c1c[nH]c2ccccc12,.,9,.,.,14
CN1CC=C2C(C#N)=C(N)C(C#N)(C#N)[C@H](c3cccs3)[C@H]2C1,85,76,91,35*,78
CCN(CC)S(=O)(=O)c1cc(NC(=O)C(C)OC(=O)c2[nH]c(C)c(C(C)=O)c2C)ccc1C (centres undefined),.,64,.,.,82
CCOC(=O)c1ccc(NC(=O)CN2C(=O)C(C)SC(C)C2=O)cc1 (centres undefined),.,97,.,.,94
Cc1[nH]c2ccccc2c1/C=N/Nc1ccc([N+](=O)[O-])cc1S(=O)(=O)Nc1ccc(Cl)cc1,.,57,.,.,43
C=CCn1c(N)c(C(=O)NCC2CCCO2)c2nc3ccccc3nc21 (centres undefined),96,62,63,68,66
O=S(=O)(c1ccc2c(c1)C(=NO)c1cc(S(=O)(=O)N3CCCCC3)ccc1-2)N1CCCCC1,1.6*,0.9*,1.6*,0.4*,1.6*
Cc1cc(C)n(CC(O)COc2ccc(OCC(O)Cn3nc(C)cc3C)cc2)n1 (centres undefined),100,.,102,77,.
CCSc1nc2ccccc2n1C(=O)/C=C\c1ccc(OC)c(OC)c1,.,1.7*,.,.,6
CN(C)CCCNC(=S)N1CCn2c(nc3ccccc32)C1,.,85,.,.,98
Cc1cccc(NS(=O)(=O)c2cc(C(=O)OC(C)C(=O)NCc3ccc4c(c3)OCO4)ccc2C)c1 (centres undefined),.,79,.,.,71
CCOc1cc(/C=C2/C(=O)ON=C2C)ccc1OCc1ccccc1F,43*,80,33,23*,80
COc1ccc2c(c1)c(=O)oc1cc(OCC(=O)NC3CC3)ccc12,75,3.8*,91,36*,48
COc1ccc(C)cc1NC(=O)c1cc2c(C)nc3ccccc3c2o1,100,.,74,92,.
COc1cc(/C=C(\C#N)c2ccccn2)ccc1OCC(=O)Nc1ccc(Br)cc1,.,5.4*,.,.,5
CCOC(=O)c1[nH]c(C)c(C(=O)Nc2ccc(Cl)cc2)c1C,102,90,101,91,94
CN=C1S/C(=C\c2ccc(N3CCOCC3)cc2C)C(=O)N1C,.,101,.,.,96
CCOc1cc(C(=O)Nc2cc(C)on2)cc(OCC)c1OCC,102,98,102,81,97
N#CCSc1nc2c(sc(=S)n2Cc2ccco2)c(=O)n1-c1ccc(F)cc1,74,23,88,40*,22
Cc1cc(NC(=O)CSc2nc3ccccc3c(=O)n2C2CCCC2)no1,53,9,55,29*,9
O=C(O)CN1CCN(Cc2ccc(Cl)cc2)C1=O,.,91,.,.,98
CC(C)Cn1cc(C(=O)N2CCN(c3ccccn3)CC2)c2c3ccccc3n(C)c2c1=O,93,51,70,38*,59
CCCCN(C)CC(O)Cn1cc(/C=C/C(=O)c2cccs2)c2ccccc21 (centres undefined),.,1.6*,.,.,1.6*
O=[N+]([O-])c1cc(/C=N/Nc2nc3ccccc3[nH]2)c(O)cc1O,.,5.2*,.,.,6
SMILES,Lung fibro prol,HCT116 bCat-KO,HUVEC inhibit,H69AR inhibit,PTEN del growth
Cc1ccc(C)c(NC(=S)NC(NC(=O)OCc2ccccc2)C(Cl)(Cl)Cl)c1 (centres undefined),.,84,.,.,92
COc1c(Cl)cc(Cl)cc1C(=O)n1nc(C)cc1C,96,94,90,90,87
CCOc1cc(-c2c(C)c(C)nc(N)c2C#N)ccc1O,99,100,87,70,103
CCCC(=O)N1CCN(S(=O)(=O)c2cc(Cl)ccc2OC)CC1,99,93,89,88,91
CCn1c2ccccc2c2cc(NC(C)=O)ccc21,106,93,81,100,90
Cc1ccc(-c2nnn(CC(=O)N(Cc3cccs3)C(C(=O)NC3CCCCC3)c3ccco3)n2)o1 (centres undefined),107,95,77,19*,96
COC(=O)c1ccc2c(c1)N(Cc1nc(-c3ccc(Cl)cc3)oc1C)C(=O)C1CCCN21 (centres undefined),96,.,87,15*,.
Cc1cc2cc(CNC(=S)Nc3ccc(OC(F)(F)F)cc3)ccc2[nH]1,.,82,.,.,83
CNc1ccccc1C(C)(C)c1cc(-c2ccc(F)cc2)no1,.,23,.,.,33
COc1ccc(NS(=O)(=O)c2cc(C)ccc2C)cc1,78,8,62,13*,11
COc1cccc(-n2nnnc2SCC(=O)Nc2ccc(C(C)=O)cc2)c1,104,85,108,99,94
Cn1c(=O)c2c(nc(CN3CCN(Cc4ccccc4)CC3)n2Cc2ccc(Cl)cc2)n(C)c1=O,45*,16,70,10*,25
COC(=O)Cn1c(=NC(=O)C2COc3ccccc3O2)sc2cc(S(N)(=O)=O)ccc21 (centres undefined),.,83,.,.,96
COC1(OC)C(/C=C/c2ccc(Cl)cc2)C(C#N)(C#N)C1(OC)OC (centres undefined),52,4.2*,7.0*,-0.4*,3.0*
COc1ccc(C(=O)n2nc(C)cc2Nc2ccccc2)cc1,98,83,82,96,85
CCC(Sc1nc2cc3c(cc2c(=O)n1Cc1ccco1)OCO3)C(=O)Nc1ccccc1OC (centres undefined),55,6,25*,7.6*,20
COc1ccccc1Nc1nc(N)nc(CN2CCOCC2)n1,96,96,106,62,101
O=S(=O)(c1ccc(S(=O)(=O)N2CCCC2)cc1)N1CCCCCC1,102,95,95,95,99
Cc1ccccc1Nc1cccc2nonc12,.,100,.,.,94
Cc1noc2ncnc(Sc3ccc(Cl)cc3)c12,57,83,47,1.8*,83
CCOC(=O)C(C)(C)N(Cc1cccc(C)c1)S(=O)(=O)c1ccc(Cl)c([N+](=O)[O-])c1,.,1.7*,.,.,3.3*
CSc1c(CC(=O)Nc2ccccc2C(F)(F)F)n(Cc2ccccc2)c2ccccc12,.,79,.,.,72
COc1ccc(/C=C2\CC/C(=C\c3ccc(OC)c(OC)c3)C2=O)cc1OC,.,58,.,.,69
O=C(Nc1ccccc1)Nc1cc(OCC(F)(F)F)cc(OCC(F)(F)F)c1,.,2.2*,.,.,1.9*
COc1ccc(OC)c(N(CC(=O)Nc2cccnc2)S(=O)(=O)c2ccc(OC)c(OC)c2)c1,96,103,99,82,99
COCCn1c(=S)[nH]c2cc(C(=O)N3CCN(c4ccc(F)cc4)CC3)ccc2c1=O,92,89,91,35*,83
CC(C)(C)NC(=O)Cn1nnc(-c2ccccc2NC(=O)c2ccco2)n1,93,94,95,89,101
Cc1onc(-c2c(F)cccc2Cl)c1C(=O)N1CCc2ccccc21,109,70,103,30*,63
CCOC(=O)C1(N(CC)CC)Sc2cc(C)ccc2NC1=O (centres undefined),55,24,74,15*,26
